Platelet DG rel – modulates dense granule release in human platelets; inhibition, %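 (compounds screened at 7.5 µM in platelet-rich plasma)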; human platelet-rich plasma, SFLLRN dense granule ATP release, luminescence; actives 0.22% (n = 300,000); AID 1663;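 active = mean replicate score, as percent of positive control, at or above 50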
SENP7 inh – blocks the human protease SENP7; Q9BQF6; recombinant SENP7, Z-RLRGG-aminoluciferin luminescence, 40 min; inhibition, % at 5 µM; actives 1.5% (n = 330,000);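 active = inhibition above about 50% at the single test dose, limit read from the data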
SENP1 inh – blocks the human SENP1 SUMO protease catalytic domain | Q9P0U3 | recombinant SENP1 catalytic domain, CyPet-SUMO1-YPet FRET cleavage | inhibition, % at 10 µM | actives 0.21% (n = 360,000);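 active = inhibition at least 30% at 10 µM, raw YFP signal under a set limit, fluorescence ratio 0.5 to 1.5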
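Material – human SENP1 catalytic domain · Input – SENP1 enzyme, 20 pM final · Compound dosing – single concentration of 10 µM compound, 0.5% DMSO final · Timing – enzyme reaction for 50 min at room temperature, dark · Measured by – FRET fluorescence in CFP and YFP emission channels · Control set – no-enzyme wells low, DMSO-plus-enzyme wells high control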
SENP8 block-1 – blocks the human protease SENP8. purified SENP8, Z-RLRGG-aminoluciferin cleavage, luminescence. inhibition, % at 10 µM. actives 1.2% (n = 330,000). AID 2540; in the data active = inhibition above about 50%
Target sequence (Q96LD8 whole entry, looked up): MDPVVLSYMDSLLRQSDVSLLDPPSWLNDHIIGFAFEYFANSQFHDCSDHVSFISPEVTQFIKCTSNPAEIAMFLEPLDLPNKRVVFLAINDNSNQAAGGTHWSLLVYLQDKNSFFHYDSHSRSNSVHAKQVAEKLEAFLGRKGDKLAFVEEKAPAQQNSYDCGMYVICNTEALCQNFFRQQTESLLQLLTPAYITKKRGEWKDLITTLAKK
SENP6 block – inhibitors of human SENP6 protease; Q9GZR1; Recombinant SENP6 catalytic domain, aminoluciferin luminescence; inhibition, % at 10 µM; actives 1.8% (n = 330,000);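 active = inhibition above about 50% at the single tested dose, limit read from the data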
SENP8 block-2 – SENP8 (human) protease inhibition | recombinant SENP8, Nedd8 substrate fluorescence | actives 0.64% (n = 360,000) | inhibition, % at 20 µM | AID 602440; in the data active = inhibition mostly above about 40%, no sharp cut-off; inactive = mostly below about 27%
SENP8 confirm – confirmation of human SENP8 protease inhibitors; shares compounds with SENP7 inh; Recombinant SENP8, Z-RLRGG-aminoluciferin luminescence, 60 min; inhibition, % at 12.5 µM; actives 40% (n = 6,200);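 active = mean inhibition across replicates above about 50%, limit read from the data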
SENP6 conf – human SENP6 inhibition, confirmed. shares compounds with SENP7 inh. recombinant SENP6, Z-RLRGG-aminoluciferin luminescence. inhibition, % at 12.5 µM. actives 58% (n = 6,200). AID 488915
SENP7 conf – confirmation of human SENP7 protease inhibitors | shares compounds with SENP7 inh | recombinant SENP7, Z-RLRGG-aminoluciferin luminescence, 40 min | inhibition, % at 12.5 µM | actives 69% (n = 6,200)
Casp3 SENP sel – inhibits human caspase-3 in SENP selectivity test. shares compounds with SENP7 inh. purified caspase-3, Z-DEVD-aminoluciferin luminescence, 60 min. inhibition, % at 12.5 µM. actives 60% (n = 6,200). AID 488918;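 active = mean inhibition above about 50%, limit read from the data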
Target sequence (P42574 28-227 limits assumed): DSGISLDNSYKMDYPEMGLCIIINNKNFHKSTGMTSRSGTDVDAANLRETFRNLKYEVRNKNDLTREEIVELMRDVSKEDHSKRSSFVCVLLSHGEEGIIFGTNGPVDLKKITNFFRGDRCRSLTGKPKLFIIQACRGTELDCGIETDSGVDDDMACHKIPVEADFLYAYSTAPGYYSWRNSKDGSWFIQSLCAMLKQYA
Luc interf – luminescence interference (SENP counter-screen) | shares compounds with SENP7 inh | Pre-incubated SENP8/Z-RLRGG-aminoluciferin, luciferase luminescence interference | inhibition, % at 12.5 µM | actives 39% (n = 6,200);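 active = mean inhibition above about 50% when retested at one dose, limit read from the data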
Large screens that a line does not name were inactive (follow-up assays come after a bar, where shown). Rows were chosen to be rich in hits. Some 2.6% of all compounds tested hit in one or more screens of this group.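 The calls were made as follows, unless noted: active = mean inhibition above about 50% in the one-dose retest (limit read from the data); inactive = the rest.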

O=C(O)c1cccc(C(=O)Cc2ccccc2)c1	SENP8 block-1 55.5, SENP6 block 74.6 | SENP8 confirm 62.6 | SENP6 conf 60.1 | SENP7 conf 87.7 | Casp3 SENP sel 91.5 | Luc interf 73.8
N/C(=N\OC(=O)c1ccoc1)c1ccc(Br)cc1	SENP7 inh 91, SENP8 block-1 84, SENP6 block 93 | SENP8 confirm 76 | SENP6 conf 71 | SENP7 conf 94 | Casp3 SENP sel 75 | Luc interf 70
C/C(=N\Nc1ccc([N+](=O)[O-])cc1)c1ccc(-n2nncc2C)cc1	none
COc1ccc2oc(=N)c(C(=O)Nc3ccccc3)cc2c1	SENP7 inh 72, SENP6 block 62 (no result: Platelet DG rel) | SENP8 confirm inactive | SENP6 conf inactive | SENP7 conf 69 | Casp3 SENP sel 57 | Luc interf inactive
Clc1ccc(OCc2nc(-c3ccccn3)no2)c(Br)c1	SENP7 inh 90, SENP8 block-1 91, SENP6 block 95 | SENP8 confirm 82 | SENP6 conf 95 | SENP7 conf 99 | Casp3 SENP sel 86 | Luc interf 75
Cc1ccc(OCc2nc(-c3cccs3)no2)c([N+](=O)[O-])c1	SENP7 inh 52.7 | SENP8 confirm 66.5 | SENP6 conf 65.4 | SENP7 conf 80.1 | Casp3 SENP sel inactive | Luc interf inactive
CC(=O)Nc1cc(-c2cccc(N)c2)cn2c(-c3ccccc3)cnc12	none (no result: Platelet DG rel, SENP7 inh, SENP8 block-1, SENP6 block)
O=C(/C=C/c1ccco1)Nc1ccc2c(c1)OCCO2	none (no result: Platelet DG rel)
CCOc1cc(C(=S)N2CCCC2)ccc1OCc1ccccc1	none
Cc1ccc(C(=O)Nc2ccccc2Cl)cc1	SENP7 inh 58, SENP6 block 69 | SENP8 confirm 50 | SENP6 conf 55 | SENP7 conf 86 | Casp3 SENP sel 78 | Luc interf 55
Cc1ccc(O)c(-c2cc(-c3ccc(F)cc3)no2)c1	SENP7 inh 80.9, SENP8 block-1 57.2, SENP6 block 76.9 | SENP8 confirm inactive | SENP6 conf 68.5 | SENP7 conf 55.8 | Casp3 SENP sel 68.1 | Luc interf inactive
COCCn1cnnc1SCC(=O)Nc1ccc(N2CCCCC2)cc1	none (no result: Platelet DG rel)
NC(=O)c1ccccc1N/C=C/C(=O)c1ccccc1	SENP7 inh 90.7, SENP8 block-1 87.8, SENP6 block 94.1 | SENP8 confirm 86.6 | SENP6 conf 95.1 | SENP7 conf 101.8 | Casp3 SENP sel 96.3 | Luc interf 80.9
Cc1ccc(NC(=O)C(=O)c2c[nH]c3ccccc23)cc1	SENP7 inh 70, SENP6 block 66 | SENP8 confirm 52 | SENP6 conf inactive | SENP7 conf 87 | Casp3 SENP sel inactive | Luc interf inactive
Cc1ccc(SCc2nc(-c3ccccn3)no2)cc1	none
CCC1CCCCN1CCCNC(=O)c1ccc2c(c1)N(Cc1ccc(F)cc1)C(=O)c1ccccc1S2=O (stereo not drawn)	none
Cc1cccc(CC(=O)NCC(=O)NCc2cc(=O)n(C)c(=O)n2C)c1	none
Cc1cn(CC(=O)NCCN2CCOCC2)c(=O)[nH]c1=O	none (no result: Platelet DG rel, SENP7 inh, SENP8 block-1, SENP6 block)
Nc1ccc(Oc2ccc([N+](=O)[O-])cc2[N+](=O)[O-])cc1	none
O=C(O)c1ccccc1Nc1ccc(OC(F)F)cc1	SENP8 block-1 55 | SENP8 confirm 61 | SENP6 conf 60 | SENP7 conf 80 | Casp3 SENP sel 66 | Luc interf 74
CCc1ccn2cc(-c3cc(-c4ccccc4)no3)nc2c1	SENP7 inh 96.5, SENP8 block-1 89.7, SENP6 block 93.0 | SENP8 confirm inactive | SENP6 conf 92.6 | SENP7 conf 76.6 | Casp3 SENP sel 61.7 | Luc interf inactive

Bioassay records deposited in PubChem BioAssay by several laboratories.
